# Measured values taken from ChEMBL document CHEMBL4325835, “Atropisomerism by Design: Discovery of a Selective and Stable Phosphoinositide 3-Kinase (PI3K) β Inhibitor” (J Med Chem, 2018).
# Values joined by “and” are separate entries in the source; they are usually repeats but may differ in a detail not shown here. Identical values can stand only once. “Also recorded” adds a separate entry of the source. Active and inactive are the calls of the source. No cut-off for these calls is given here.
# How the values were obtained:
# [1] = target: PI3-kinase p110-alpha/p85-alpha (Homo sapiens, UniProt P42336); assay: Inhibition of full length human p110alpha/p85alpha using PIP2 as substrate after 30 mins by TR-FRET assay; format: protein-complex assay
# How it was run: (§1)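 In vitro kinase assay run against each Class I PI3K isoform, with ATP at 2×Km steady-state concentration; IC50 values are the average of at least 2 determinations.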
# PI3K p110 beta/p85 alpha = PI3K p110 beta/p85 alpha (Homo sapiens, UniProt P42338); assay: Inhibition of full length human His-tagged p110beta/p85alpha using PIP2 as substrate after 30 mins by TR-FRET assay; format: protein-complex assay; how it was run: as §1
# [2] = target: PI3-kinase p110-delta/p85-alpha (Homo sapiens, UniProt O00329); assay: Inhibition of full length human p110delta/p85alpha using PIP2 as substrate after 30 mins by TR-FRET assay; format: protein-complex assay; how it was run: as §1
# [3] = target: Phosphatidylinositol 4,5-bisphosphate 3-kinase catalytic subunit gamma isoform (Homo sapiens, UniProt P48736); assay: Inhibition of full length human PI3Kgamma using PIP2 as substrate after 30 mins by TR-FRET assay; how it was run: as §1
# [4] = Intrinsic clearance in human liver microsomes at 1 uM measured in presence of NADPH/UDPGA by UHPLC-HRMS based assay; format: ADME, Microsome
# Aldehyde oxidase [5] = target: T1, Aldehyde oxidase (Homo sapiens, UniProt Q06278); assay: Drug metabolism in human hepatocytes assessed as AO-mediated 4-(6-(2-amino-3-fluoropyridin-4-yl)-2-methyl-4-(4H-1,2,4-triazol-3-yl)-1H-benzo[d]imidazol-1-yl)-5,8-difluoroquinolin-2(1H)-one metabolite formation at 0.5 uM measured up to 250 mins by UHPLC-HRMS based assay; format: ADME, cell-based
# T1 sequence (Q06278 whole entry): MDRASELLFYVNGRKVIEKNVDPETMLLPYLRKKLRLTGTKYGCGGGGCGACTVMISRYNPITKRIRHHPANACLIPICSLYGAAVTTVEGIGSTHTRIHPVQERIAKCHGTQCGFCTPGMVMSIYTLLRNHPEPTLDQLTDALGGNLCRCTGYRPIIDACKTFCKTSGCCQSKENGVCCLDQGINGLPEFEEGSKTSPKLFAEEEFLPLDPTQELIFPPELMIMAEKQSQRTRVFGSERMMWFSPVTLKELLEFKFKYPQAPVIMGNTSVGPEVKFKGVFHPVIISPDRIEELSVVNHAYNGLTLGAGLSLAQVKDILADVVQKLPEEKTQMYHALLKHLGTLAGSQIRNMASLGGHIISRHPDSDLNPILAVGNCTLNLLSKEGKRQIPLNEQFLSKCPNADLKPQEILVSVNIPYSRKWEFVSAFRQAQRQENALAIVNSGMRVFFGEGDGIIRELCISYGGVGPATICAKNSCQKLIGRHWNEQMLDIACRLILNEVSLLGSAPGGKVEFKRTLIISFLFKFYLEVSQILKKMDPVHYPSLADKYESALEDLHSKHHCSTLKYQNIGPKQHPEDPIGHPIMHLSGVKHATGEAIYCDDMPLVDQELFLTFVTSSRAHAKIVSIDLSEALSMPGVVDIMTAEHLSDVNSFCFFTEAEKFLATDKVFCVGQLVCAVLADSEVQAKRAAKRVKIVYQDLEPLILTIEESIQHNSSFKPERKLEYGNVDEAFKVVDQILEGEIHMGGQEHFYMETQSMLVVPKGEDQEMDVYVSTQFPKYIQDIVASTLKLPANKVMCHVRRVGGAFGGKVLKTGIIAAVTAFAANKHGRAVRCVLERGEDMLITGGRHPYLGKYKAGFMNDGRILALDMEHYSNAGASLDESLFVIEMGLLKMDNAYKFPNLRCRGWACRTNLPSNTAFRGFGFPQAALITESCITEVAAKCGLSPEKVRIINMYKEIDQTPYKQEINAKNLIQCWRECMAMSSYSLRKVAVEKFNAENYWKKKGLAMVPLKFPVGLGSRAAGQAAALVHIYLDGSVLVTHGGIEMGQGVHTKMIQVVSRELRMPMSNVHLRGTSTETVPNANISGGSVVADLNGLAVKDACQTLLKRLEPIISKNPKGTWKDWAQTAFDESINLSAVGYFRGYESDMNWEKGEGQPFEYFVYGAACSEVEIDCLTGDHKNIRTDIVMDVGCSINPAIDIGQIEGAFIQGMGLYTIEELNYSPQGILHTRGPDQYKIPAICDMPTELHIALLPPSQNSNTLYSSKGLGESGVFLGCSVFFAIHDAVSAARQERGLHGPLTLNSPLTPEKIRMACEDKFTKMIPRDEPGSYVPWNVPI
# Aldehyde oxidase [6] = target: T1, Aldehyde oxidase; assay: Drug metabolism in human hepatocytes assessed as AO-mediated triazole oxidation at 0.5 uM measured up to 250 mins by UHPLC-HRMS based assay; format: ADME, cell-based
# Aldehyde oxidase [7] = target: T1, Aldehyde oxidase; assay: Drug metabolism in human liver cytosol assessed as AO-mediated 4-(6-(2-amino-3-fluoropyridin-4-yl)-2-methyl-4-(4H-1,2,4-triazol-3-yl)-1H-benzo[d]imidazol-1-yl)-5,8-difluoroquinolin-2(1H)-one metabolite formation at 0.5 uM measured after 2 hrs by UHPLC-HRMS based assay; format: ADME, subcellular
# [8] = target: Voltage-gated inwardly rectifying potassium channel KCNH2 (Homo sapiens, UniProt Q12809); assay: Inhibition of human ERG at 25 uM
# Cytochrome P450 = assay: Inhibition of human CYP450 at 25 uM; format: ADME, protein assay
# [9] = Fraction unbound in Sprague-Dawley rat plasma; format: ADME, cell-free
# [10] = Clearance in Sprague-Dawley rat at 1 mg/kg, iv by ESI-LC/MS/MS analysis; format: ADME, organism-based; conditions: in vivo
# [11] = Volume of distribution at steady state in Sprague-Dawley rat at 1 mg/kg, iv by ESI-LC/MS/MS analysis; format: ADME, organism-based; conditions: in vivo, read-out: Vdss
# [12] = Terminal half life in Sprague-Dawley rat at 1 mg/kg, iv by ESI-LC/MS/MS analysis; format: ADME, organism-based; conditions: in vivo, read-out: beta t1/2 (converted)
# [13] = MRT in Sprague-Dawley rat at 1 mg/kg, iv by ESI-LC/MS/MS analysis; format: ADME, organism-based; conditions: in vivo
# [14] = Oral bioavailability in Sprague-Dawley rat at 5 mg/kg by ESI-LC/MS/MS analysis; format: ADME, organism-based; conditions: in vivo
# [15] = Fraction unbound in Beagle dog plasma; format: ADME, cell-free, Canis lupus familiaris
# [16] = Clearance in Beagle dog at 1 mg/kg, iv by ESI-LC/MS/MS analysis; format: ADME, organism-based, Canis lupus familiaris; conditions: in vivo
# [17] = Volume of distribution at steady state in Beagle dog at 1 mg/kg, iv by ESI-LC/MS/MS analysis; format: ADME, organism-based, Canis lupus familiaris; conditions: in vivo, read-out: Vdss
# [18] = Terminal half life in Beagle dog at 1 mg/kg, iv by ESI-LC/MS/MS analysis; format: ADME, organism-based, Canis lupus familiaris; conditions: in vivo, read-out: beta t1/2 (converted)
# [19] = MRT in Beagle dog at 1 mg/kg, iv by ESI-LC/MS/MS analysis; format: ADME, organism-based, Canis lupus familiaris; conditions: in vivo
# [20] = Fraction unbound in cynomolgus monkey plasma; format: ADME, cell-free, Macaca fascicularis
# [21] = Clearance in cynomolgus monkey at 1 mg/kg, iv by ESI-LC/MS/MS analysis; format: ADME, organism-based, Macaca fascicularis; conditions: in vivo
# [22] = Volume of distribution at steady state in cynomolgus monkey at 1 mg/kg, iv by ESI-LC/MS/MS analysis; format: ADME, organism-based, Macaca fascicularis; conditions: in vivo, read-out: Vdss
# [23] = Terminal half life in cynomolgus monkey at 1 mg/kg, iv by ESI-LC/MS/MS analysis; format: ADME, organism-based, Macaca fascicularis; conditions: in vivo, read-out: beta t1/2 (converted)
# [24] = MRT in cynomolgus monkey at 1 mg/kg, iv by ESI-LC/MS/MS analysis; format: ADME, organism-based, Macaca fascicularis; conditions: in vivo
# [25] = Oral bioavailability in cynomolgus monkey at 5 mg/kg by ESI-LC/MS/MS analysis; format: ADME, organism-based, Macaca fascicularis; conditions: in vivo
# [26] = Fraction unbound in rhesus monkey plasma; format: ADME, cell-free, Macaca mulatta
# [27] = Clearance in rhesus monkey at 1 mg/kg, iv by ESI-LC/MS/MS analysis; format: ADME, organism-based, Macaca mulatta; conditions: in vivo
# [28] = Volume of distribution at steady state in rhesus monkey at 1 mg/kg, iv by ESI-LC/MS/MS analysis; format: ADME, organism-based, Macaca mulatta; conditions: in vivo, read-out: Vdss
# [29] = Terminal half life in rhesus monkey at 1 mg/kg, iv by ESI-LC/MS/MS analysis; format: ADME, organism-based, Macaca mulatta; conditions: in vivo, read-out: beta t1/2 (converted)
# [30] = MRT in rhesus monkey at 1 mg/kg, iv by ESI-LC/MS/MS analysis; format: ADME, organism-based, Macaca mulatta; conditions: in vivo
# [31] = Permeability across apical to basolateral side in human Caco2 cells at 10 uM after 1 to 2 hrs by LC/MS/MS analysis; format: ADME, cell-based; conditions: Caco-2, read-out: permeability
# [32] = Efflux ratio of apparent permeability in human Caco2 cells at 10 uM after 1 to 2 hrs by LC/MS/MS analysis; format: ADME, cell-based; conditions: Caco-2
# [33] = Conformation stability assessed as rate constant for (P)-4-(1-(5,8-difluoroquinolin-4-yl)-2-methyl-4-(4H-1,2,4-triazol-3-yl)-1H-benzo[d]imidazol-6-yl)-3-fluoropyridin-2-amine formation at 10 mg at 120 degC by chiral SFC analysis; format: physicochemical
# [34] = target: Phosphatidylinositol 4,5-bisphosphate 3-kinase catalytic subunit beta isoform (Homo sapiens) (UniProt P42338); assay: Inhibition of partial length human PI3Kbeta expressed in mammalian system at 10 uM by active site-directed competition binding based KINOMEscan assay
# How it was run: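 Active-site-directed competition binding assay across more than 400 human kinases, with compound tested at 10 µM.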
# Sequence of Phosphatidylinositol 4,5-bisphosphate 3-kinase catalytic subunit gamma isoform (P48736 whole entry, canonical isoform): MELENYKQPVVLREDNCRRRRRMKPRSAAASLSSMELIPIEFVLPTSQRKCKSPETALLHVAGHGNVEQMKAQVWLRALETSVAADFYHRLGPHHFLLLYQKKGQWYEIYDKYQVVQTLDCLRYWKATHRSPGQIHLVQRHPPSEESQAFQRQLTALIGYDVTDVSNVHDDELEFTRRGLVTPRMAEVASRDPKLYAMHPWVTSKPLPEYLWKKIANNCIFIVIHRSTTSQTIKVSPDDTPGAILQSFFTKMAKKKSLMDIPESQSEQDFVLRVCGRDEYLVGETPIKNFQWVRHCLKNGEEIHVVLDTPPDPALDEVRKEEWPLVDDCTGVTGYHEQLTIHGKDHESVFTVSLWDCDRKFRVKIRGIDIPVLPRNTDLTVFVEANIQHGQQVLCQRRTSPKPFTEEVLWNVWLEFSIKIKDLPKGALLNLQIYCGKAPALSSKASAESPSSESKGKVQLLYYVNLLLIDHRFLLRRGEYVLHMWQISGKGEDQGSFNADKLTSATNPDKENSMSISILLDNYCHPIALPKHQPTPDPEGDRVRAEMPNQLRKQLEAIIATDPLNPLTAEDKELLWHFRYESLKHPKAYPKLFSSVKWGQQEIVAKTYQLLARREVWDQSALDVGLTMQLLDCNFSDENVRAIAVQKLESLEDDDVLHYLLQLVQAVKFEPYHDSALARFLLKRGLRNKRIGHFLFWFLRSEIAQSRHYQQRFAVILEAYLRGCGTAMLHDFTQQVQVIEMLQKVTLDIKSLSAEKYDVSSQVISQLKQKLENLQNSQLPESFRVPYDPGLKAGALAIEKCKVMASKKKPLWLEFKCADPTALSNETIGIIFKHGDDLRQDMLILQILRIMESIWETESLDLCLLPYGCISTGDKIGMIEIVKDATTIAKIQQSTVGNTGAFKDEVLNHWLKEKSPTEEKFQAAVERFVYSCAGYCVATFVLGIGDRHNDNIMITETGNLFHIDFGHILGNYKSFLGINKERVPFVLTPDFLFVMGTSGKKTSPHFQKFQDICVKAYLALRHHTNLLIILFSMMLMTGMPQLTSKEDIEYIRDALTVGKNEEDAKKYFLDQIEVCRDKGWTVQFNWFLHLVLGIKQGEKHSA
# Sequence of Voltage-gated inwardly rectifying potassium channel KCNH2 (Q12809 whole entry): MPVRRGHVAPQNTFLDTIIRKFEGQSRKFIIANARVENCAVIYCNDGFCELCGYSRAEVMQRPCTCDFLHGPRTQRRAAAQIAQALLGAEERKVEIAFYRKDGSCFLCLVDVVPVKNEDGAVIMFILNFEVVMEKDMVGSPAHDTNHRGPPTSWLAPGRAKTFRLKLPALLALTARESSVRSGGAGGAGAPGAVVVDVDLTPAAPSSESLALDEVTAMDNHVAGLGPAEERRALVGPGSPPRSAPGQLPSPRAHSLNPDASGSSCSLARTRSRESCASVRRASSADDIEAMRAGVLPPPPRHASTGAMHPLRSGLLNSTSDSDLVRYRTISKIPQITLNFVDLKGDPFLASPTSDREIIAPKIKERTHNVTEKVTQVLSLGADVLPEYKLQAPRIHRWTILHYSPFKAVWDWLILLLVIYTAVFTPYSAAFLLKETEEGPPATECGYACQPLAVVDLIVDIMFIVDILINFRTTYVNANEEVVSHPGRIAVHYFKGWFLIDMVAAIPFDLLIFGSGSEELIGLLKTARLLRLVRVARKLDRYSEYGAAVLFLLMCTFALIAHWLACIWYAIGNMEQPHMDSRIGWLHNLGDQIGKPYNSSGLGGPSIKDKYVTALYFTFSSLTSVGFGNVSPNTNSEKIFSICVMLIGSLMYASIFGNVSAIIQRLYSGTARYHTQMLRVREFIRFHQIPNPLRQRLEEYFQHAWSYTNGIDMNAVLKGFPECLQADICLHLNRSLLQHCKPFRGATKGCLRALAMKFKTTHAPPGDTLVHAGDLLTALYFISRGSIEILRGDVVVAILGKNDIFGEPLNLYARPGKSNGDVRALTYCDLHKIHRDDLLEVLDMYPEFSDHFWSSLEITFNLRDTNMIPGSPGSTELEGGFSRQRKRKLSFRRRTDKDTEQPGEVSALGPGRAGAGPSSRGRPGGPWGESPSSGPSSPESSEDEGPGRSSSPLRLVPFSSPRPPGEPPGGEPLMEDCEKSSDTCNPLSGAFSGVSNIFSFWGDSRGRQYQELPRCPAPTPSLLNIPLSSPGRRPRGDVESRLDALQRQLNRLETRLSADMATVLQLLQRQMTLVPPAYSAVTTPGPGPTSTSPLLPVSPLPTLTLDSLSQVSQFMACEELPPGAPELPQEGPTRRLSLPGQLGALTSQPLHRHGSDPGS
# Sequence of PI3-kinase p110-alpha/p85-alpha (P27986 whole entry, canonical isoform): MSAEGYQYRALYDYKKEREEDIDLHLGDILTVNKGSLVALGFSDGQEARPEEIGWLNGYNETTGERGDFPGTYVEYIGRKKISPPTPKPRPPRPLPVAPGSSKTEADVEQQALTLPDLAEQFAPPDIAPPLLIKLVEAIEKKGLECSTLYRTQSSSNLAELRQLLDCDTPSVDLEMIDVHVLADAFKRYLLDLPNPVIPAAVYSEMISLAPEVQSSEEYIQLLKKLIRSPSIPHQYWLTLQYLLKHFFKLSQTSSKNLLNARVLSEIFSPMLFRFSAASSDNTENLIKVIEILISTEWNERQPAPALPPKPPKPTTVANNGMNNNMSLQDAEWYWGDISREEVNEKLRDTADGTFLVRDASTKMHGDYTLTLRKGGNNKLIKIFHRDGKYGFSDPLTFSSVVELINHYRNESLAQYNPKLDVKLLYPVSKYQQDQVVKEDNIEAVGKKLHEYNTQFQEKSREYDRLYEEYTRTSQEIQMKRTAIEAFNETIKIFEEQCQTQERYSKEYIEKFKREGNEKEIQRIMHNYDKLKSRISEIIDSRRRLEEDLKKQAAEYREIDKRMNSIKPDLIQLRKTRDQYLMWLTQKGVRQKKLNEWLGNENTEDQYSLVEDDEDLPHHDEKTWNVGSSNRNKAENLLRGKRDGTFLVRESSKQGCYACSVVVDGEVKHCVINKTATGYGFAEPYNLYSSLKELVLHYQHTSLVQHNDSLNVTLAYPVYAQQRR
# Sequence of PI3-kinase p110-alpha/p85-alpha (P42336 whole entry, canonical isoform): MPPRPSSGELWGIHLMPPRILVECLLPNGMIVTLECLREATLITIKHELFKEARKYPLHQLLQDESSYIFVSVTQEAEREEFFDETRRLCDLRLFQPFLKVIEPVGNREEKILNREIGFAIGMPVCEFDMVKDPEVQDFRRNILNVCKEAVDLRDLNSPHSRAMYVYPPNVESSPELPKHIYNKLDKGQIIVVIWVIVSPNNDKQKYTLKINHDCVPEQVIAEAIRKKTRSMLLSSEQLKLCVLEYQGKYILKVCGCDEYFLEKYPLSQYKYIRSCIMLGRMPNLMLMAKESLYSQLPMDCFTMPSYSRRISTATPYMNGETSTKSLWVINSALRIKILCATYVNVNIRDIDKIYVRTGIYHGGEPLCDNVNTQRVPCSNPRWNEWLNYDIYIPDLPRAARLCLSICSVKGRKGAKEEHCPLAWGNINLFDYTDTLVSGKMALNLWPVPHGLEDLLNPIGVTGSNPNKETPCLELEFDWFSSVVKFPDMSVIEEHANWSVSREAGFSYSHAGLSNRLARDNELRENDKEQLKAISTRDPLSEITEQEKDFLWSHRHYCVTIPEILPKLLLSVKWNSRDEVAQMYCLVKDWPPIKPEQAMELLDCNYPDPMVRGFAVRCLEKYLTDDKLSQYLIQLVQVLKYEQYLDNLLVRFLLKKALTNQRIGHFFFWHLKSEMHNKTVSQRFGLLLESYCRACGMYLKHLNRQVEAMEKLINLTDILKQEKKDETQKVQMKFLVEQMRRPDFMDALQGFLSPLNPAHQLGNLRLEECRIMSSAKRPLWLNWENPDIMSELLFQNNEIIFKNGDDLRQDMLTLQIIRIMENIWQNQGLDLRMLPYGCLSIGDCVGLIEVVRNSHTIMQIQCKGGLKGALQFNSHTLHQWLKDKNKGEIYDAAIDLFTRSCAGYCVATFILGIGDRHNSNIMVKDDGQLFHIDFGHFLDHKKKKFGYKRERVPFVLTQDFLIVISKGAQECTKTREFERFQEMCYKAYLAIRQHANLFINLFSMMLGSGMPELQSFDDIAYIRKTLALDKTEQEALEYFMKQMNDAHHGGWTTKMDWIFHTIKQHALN
# Sequence of Phosphatidylinositol 4,5-bisphosphate 3-kinase catalytic subunit beta isoform (Homo sapiens) (P42338 whole entry, looked up, canonical isoform): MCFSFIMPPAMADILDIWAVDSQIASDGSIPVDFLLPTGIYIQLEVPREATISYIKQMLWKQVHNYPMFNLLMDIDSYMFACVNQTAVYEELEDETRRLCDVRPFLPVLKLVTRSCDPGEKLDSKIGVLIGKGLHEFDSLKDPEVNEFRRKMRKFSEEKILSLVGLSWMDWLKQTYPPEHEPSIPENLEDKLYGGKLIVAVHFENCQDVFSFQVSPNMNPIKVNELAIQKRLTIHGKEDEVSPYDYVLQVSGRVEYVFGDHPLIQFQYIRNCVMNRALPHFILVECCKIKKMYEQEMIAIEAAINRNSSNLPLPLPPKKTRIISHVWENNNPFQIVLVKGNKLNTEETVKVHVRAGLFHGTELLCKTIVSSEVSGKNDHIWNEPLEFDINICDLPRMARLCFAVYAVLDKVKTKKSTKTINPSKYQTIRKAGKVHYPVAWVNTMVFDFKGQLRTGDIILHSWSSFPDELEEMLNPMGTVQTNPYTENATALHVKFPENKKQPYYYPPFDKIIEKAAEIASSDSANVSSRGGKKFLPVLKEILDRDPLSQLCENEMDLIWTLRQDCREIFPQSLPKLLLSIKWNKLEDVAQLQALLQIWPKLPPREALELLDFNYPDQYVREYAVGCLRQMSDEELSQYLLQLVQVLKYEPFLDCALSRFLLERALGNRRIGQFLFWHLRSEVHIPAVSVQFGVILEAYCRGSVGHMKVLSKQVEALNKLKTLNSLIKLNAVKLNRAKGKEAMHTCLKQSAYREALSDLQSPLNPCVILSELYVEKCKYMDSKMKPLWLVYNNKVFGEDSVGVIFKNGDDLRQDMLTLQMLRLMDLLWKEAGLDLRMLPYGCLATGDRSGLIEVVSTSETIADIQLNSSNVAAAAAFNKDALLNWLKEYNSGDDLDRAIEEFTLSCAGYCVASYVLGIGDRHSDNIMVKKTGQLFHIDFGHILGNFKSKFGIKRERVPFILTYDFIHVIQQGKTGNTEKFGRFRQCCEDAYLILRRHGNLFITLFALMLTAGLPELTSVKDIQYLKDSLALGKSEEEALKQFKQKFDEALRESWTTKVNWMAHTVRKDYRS
structure (smiles),measurement,setting,value
Nc1nccc(-c2cc(-c3nnc[nH]3)c3ncn(-c4ccnc5c(F)ccc(F)c45)c3c2)c1F,IC50,[1],233 nM
same,IC50,PI3K p110 beta/p85 alpha,11 nM
same,IC50,[2],67 nM
same,IC50,[3],440 nM
Cc1nc2c(-c3nnc[nH]3)cc(-c3ccnc(N)c3F)cc2n1-c1ccnc2c(F)ccc(F)c12,IC50,[3],> 10000 nM and 4270 nM and 4160 nM
same,CLint scaled at 1 µM,"[4]; liver microsomes, read-out: CLH (converted)",2.5 mL/min/kg
same,CLH,"[4]; microsomes, 1 µM",< 2 mL/min/kg
same,Drug metabolism,Aldehyde oxidase [5],Metabolite_Detected
same,Drug metabolism,Aldehyde oxidase [6],Metabolite_Detected
same,Stability,Aldehyde oxidase [6],Stable
same,Drug metabolism,Aldehyde oxidase [7],Metabolite_Notdetected; also recorded: Metabolite_Detected
same,inhibition (INH),[8],Not Active
same,inhibition (INH),Cytochrome P450,Not Active
same,fraction unbound,[9],0.19
same,clearance,[10],11.3 mL/min/kg
same,Vd,[11],2.68 L/kg
same,half-life,[12],9.55 h
same,MRT,[13],3.87 h
same,bioavailability,[14],60.4%
same,fraction unbound,[15],0.078
same,clearance,[16],3.67 mL/min/kg
same,Vd,[17],0.89 L/kg
same,half-life,[18],3.61 h
same,MRT,[19],4.04 h
same,fraction unbound,[20],0.062
same,clearance,[21],1.83 mL/min/kg
same,Vd,[22],0.45 L/kg
same,half-life,[23],5.17 h
same,MRT,[24],4.3 h
same,bioavailability,[25],64.2%
same,fraction unbound,[26],0.072
same,clearance,[27],1.67 mL/min/kg
same,Vd,[28],0.63 L/kg
same,half-life,[29],6.04 h
same,MRT,[30],6.2 h
same,Papp A→B at 10 µM,[31],17 ×10⁻⁶ cm/s
same,efflux ratio at 10 µM,[32],< 1.5
same,K,[33],2.64 ×10⁻⁷ /s
same,inhibition,[34],Active
